Measurements from ChEMBL document CHEMBL1240422, “Design, synthesis and biological evaluation of 3,5-diaryl-isoxazoline/isoxazole-pyrrolobenzodiazepine conjugates as potential anticancer agents” (2010).

How the values were obtained:
Format in all cases: functional
KM12 = assay: Anticancer activity against human KM12 cells after 48 hrs by SRB assay; settings: KM12, 48 h
SK-OV-3 = assay: Anticancer activity against human SKOV3 cells after 48 hrs by SRB assay; settings: SK-OV-3, 48 h
RPMI-8226 = assay: Anticancer activity against human RPMI8226 cells after 48 hrs by SRB assay; settings: RPMI-8226, 48 h
M14 = assay: Anticancer activity against human M14 cells after 48 hrs by SRB assay; settings: M14, 48 h
CCRF-CEM = assay: Anticancer activity against human CCRF-CEM cells after 48 hrs by SRB assay
BT-549 = assay: Anticancer activity against human BT549 cells after 48 hrs by SRB assay; settings: BT-549, 48 h
DU-145 = assay: Anticancer activity against human DU145 cells after 48 hrs by SRB assay; settings: DU-145, 48 h
SK-MEL-5 = assay: Anticancer activity against human SK-MEL-5 cells after 48 hrs by SRB assay; settings: SK-MEL-5, 48 h
HCC 2998 = assay: Anticancer activity against human HCC2998 cells after 48 hrs by SRB assay; settings: HCC 2998, 48 h
LOX IMVI = assay: Anticancer activity against human LOXIMVI cells after 48 hrs by SRB assay
MDA-MB-435 = assay: Anticancer activity against human MDA-MB-435 cells after 48 hrs by SRB assay; settings: MDA-MB-435, 48 h
EKVX = assay: Anticancer activity against human EKVX cells after 48 hrs by SRB assay
SK-MEL-2 = assay: Anticancer activity against human SK-MEL-2 cells after 48 hrs by SRB assay; settings: SK-MEL-2, 48 h
PC-3 = assay: Anticancer activity against human PC3 cells after 48 hrs by SRB assay; settings: PC-3, 48 h
Outline: (§1)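 Grown in RPMI 1640 with 10% FBS and 2 mM L-glutamine at 37 °C, 5% CO2. Seeded at densities set by doubling time, then preincubated 24 h. Continuous 48 h drug exposure at four concentrations (0.1, 1, 10, 100), triplicate wells. Fixed with cold TCA (final 10%) at 4 °C, 60 min. Stained with 0.4% SRB in 1% acetic acid, eluted with 10 mM Tris base, read at 540/690 nm. Percent growth versus control wells.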

NCI-H460 = assay: Anticancer activity against human NCI-H460 cells after 48 hrs by SRB assay; settings: NCI-H460, 48 h
HOP-62 = assay: Anticancer activity against human HOP62 cells after 48 hrs by SRB assay; settings: HOP-62, 48 h; outline: as §1
OVCAR-4 = assay: Anticancer activity against human OVCAR4 cells after 48 hrs by SRB assay; settings: OVCAR-4, 48 h
SNB-19 = assay: Anticancer activity against human SNB19 cells after 48 hrs by SRB assay; settings: SNB-19, 48 h
OVCAR-8 = assay: Anticancer activity against human OVCAR8 cells after 48 hrs by SRB assay; settings: OVCAR-8, 48 h
NCI-H23 = assay: Anticancer activity against human NCI-H23 cells after 48 hrs by SRB assay; settings: NCI-H23, 48 h
K562 = assay: Anticancer activity against human K562 cells after 48 hrs by SRB assay; settings: K562, 48 h
SNB-75 = assay: Anticancer activity against human SNB75 cells after 48 hrs by SRB assay; settings: SNB-75, 48 h
A549 = assay: Anticancer activity against human A549 cells after 48 hrs by SRB assay; settings: A549, 48 h; outline: as §1
UACC-257 = assay: Anticancer activity against human UACC257 cells after 48 hrs by SRB assay; settings: UACC-257, 48 h
786-0 = assay: Anticancer activity against human 786-0 cells after 48 hrs by SRB assay; settings: 786-0, 48 h
COLO 205 = assay: Anticancer activity against human COLO205 cells after 48 hrs by SRB assay; settings: COLO 205, 48 h; outline: as §1
UO-31 = assay: Anticancer activity against human UO31 cells after 48 hrs by SRB assay; settings: UO-31, 48 h
RXF 393 = assay: Anticancer activity against human […] cells after 48 hrs by SRB assay; settings: RXF 393, 48 h
SR = assay: Anticancer activity against human SR cells after 48 hrs by SRB assay
CAKI-1 = assay: Anticancer activity against human Caki1 cells after 48 hrs by SRB assay; settings: CAKI-1, 48 h
SN12C = assay: Anticancer activity against human SN12C cells after 48 hrs by SRB assay
MDA-MB-231 = assay: Anticancer activity against human MDA-MB-231 cells after 48 hrs by SRB assay; settings: MDA-MB-231, 48 h
OVCAR-5 = assay: Anticancer activity against human OVCAR5 cells after 48 hrs by SRB assay; settings: OVCAR-5, 48 h
NCI-H322M = assay: Anticancer activity against human NCI-H322M cells after 48 hrs by SRB assay
IGROV-1 = assay: Anticancer activity against human IGROV1 cells after 48 hrs by SRB assay; settings: IGROV-1, 48 h
MCF7 = assay: Anticancer activity against human MCF7 cells after 48 hrs by SRB assay; settings: MCF7, 48 h; outline: as §1
TK-10 = assay: Anticancer activity against human TK10 cells after 48 hrs by SRB assay; settings: TK-10, 48 h
HT-29 = assay: Anticancer activity against human HT-29 cells after 48 hrs by SRB assay; settings: HT-29, 48 h
UACC-62 = assay: Anticancer activity against human UACC62 cells after 48 hrs by SRB assay; settings: UACC-62, 48 h
SW-620 = assay: Anticancer activity against human SW620 cells after 48 hrs by SRB assay; settings: SW-620, 48 h
NCI-H522 = assay: Anticancer activity against human NCI-H522 cells after 48 hrs by SRB assay; settings: NCI-H522, 48 h
NCI-H226 = assay: Anticancer activity against human NCI-H226 cells after 48 hrs by SRB assay; settings: NCI-H226, 48 h
SK-MEL-28 = assay: Anticancer activity against human SK-MEL-28 cells after 48 hrs by SRB assay; settings: SK-MEL-28, 48 h
[1] = Anticancer activity against human Hs 578T cells after 48 hrs by SRB assay
HCT-15 = assay: Anticancer activity against human HCT15 cells after 48 hrs by SRB assay; settings: HCT-15, 48 h
ACHN = assay: Anticancer activity against human ACHN cells after 48 hrs by SRB assay
HOP-92 = assay: Anticancer activity against human HOP92 cells after 48 hrs by SRB assay; settings: HOP-92, 48 h
MOLT-4 = assay: Anticancer activity against human MOLT4 cells after 48 hrs by SRB assay; settings: MOLT-4, 48 h
HL-60(TB) = assay: Anticancer activity against human HL-60(TB) cells after 48 hrs by SRB assay; settings: HL-60, 48 h
A498 = assay: Anticancer activity against human A498 cells after 48 hrs by SRB assay; settings: A498, 48 h
HCT-116 = assay: Anticancer activity against human HCT116 cells after 48 hrs by SRB assay; settings: HCT-116, 48 h
OVCAR-3 = assay: Anticancer activity against human OVCAR-3 cells after 48 hrs by SRB assay; settings: OVCAR-3, 48 h
SF-539 = assay: Anticancer activity against human SF539 cells after 48 hrs by SRB assay; settings: SF-539, 48 h
Malme-3M = assay: Anticancer activity against human MALME-3M cells after 48 hrs by SRB assay
T47D = assay: Anticancer activity against human T47D cells after 48 hrs by SRB assay
SF-268 = assay: Anticancer activity against human SF268 cells after 48 hrs by SRB assay; settings: SF-268, 48 h
U-251 = assay: Anticancer activity against human U251 cells after 48 hrs by SRB assay; settings: U-251, 48 h
MDA-MB-468 = assay: Anticancer activity against human MDA-MB-468 cells after 48 hrs by SRB assay; settings: MDA-MB-468, 48 h

Compound `COc1ccc(C2CC(c3cc(OC)c(OC)c(OC)c3)=NO2)cc1OCCCCOc1cc2c(cc1OC)C(=O)N1CCC[C@H]1C=N2` (stereo partly drawn) has a GI50 (KM12) of 1.74 µM, a GI50 (SK-OV-3) of 3.37 µM and a GI50 (RPMI-8226) of 1.43 µM. It also gave a GI50 (M14) of 1.73 µM, a GI50 (CCRF-CEM) of 1.41 µM and a GI50 (BT-549) of 1.23 µM. It also gave a GI50 (DU-145) of 0.32 µM, a GI50 (SK-MEL-5) of 1.47 µM and a GI50 (HCC 2998) of 1.58 µM. The GI50 (LOX IMVI) was 1.47 µM, the GI50 (MDA-MB-435) was 3.54 µM and the GI50 (EKVX) was 3.68 µM. It also gave a GI50 (SK-MEL-2) of 2.03 µM, a GI50 (PC-3) of 0.32 µM and a GI50 (NCI-H460) of 1.85 µM. The GI50 (HOP-62) was 1.68 µM, the GI50 (OVCAR-4) was 2.07 µM and the GI50 (SNB-19) was 1.96 µM. The GI50 (OVCAR-8) was 2.55 µM, the GI50 (NCI-H23) was 1.83 µM and the GI50 (K562) was 1.26 µM. The GI50 (SNB-75) was 1.71 µM, the GI50 (A549) was 2.33 µM and the GI50 (UACC-257) was 2.33 µM. The GI50 (786-0) was 1.57 µM, the GI50 (COLO 205) was 1.96 µM and the GI50 (UO-31) was 2.09 µM. The GI50 (RXF 393) was 1.39 µM, the GI50 (SR) was 1.12 µM and the GI50 (CAKI-1) was 3.09 µM. The GI50 (SN12C) was 1.58 µM, the GI50 (MDA-MB-231) was 1.15 µM and the GI50 (OVCAR-5) was 3.13 µM. For the same compound, the GI50 (NCI-H322M) was 3.46 µM, the GI50 (IGROV-1) was 1.57 µM and the GI50 (MCF7) was 1.75 µM. For the same compound, the GI50 (TK-10) was 3.51 µM, the GI50 (HT-29) was 2.75 µM and the GI50 (UACC-62) was 1.52 µM. For the same compound, the GI50 (SW-620) was 1.55 µM, the GI50 (NCI-H522) was 0.61 µM and the GI50 (NCI-H226) was 1.67 µM. For the same compound, the GI50 (SK-MEL-28) was 2.07 µM, the GI50 [1] was 1.1 µM and the GI50 (HCT-15) was 2.27 µM. For the same compound, the GI50 (ACHN) was 2.41 µM, the GI50 (HOP-92) was 2.47 µM and the GI50 (MOLT-4) was 1.85 µM. The GI50 (HL-60(TB)) was 1.9 µM, the GI50 (A498) was 1.72 µM and the GI50 (HCT-116) was 1.7 µM. For the same compound, the GI50 (OVCAR-3) was 1.94 µM, the GI50 (SF-539) was 1.8 µM and the GI50 (Malme-3M) was 2.88 µM. It also gave a GI50 (T47D) of 1.31 µM, a GI50 (SF-268) of 1.89 µM and a GI50 (U-251) of 1.73 µM. It also gave a GI50 (MDA-MB-468) of 1.34 µM.
